OXTR potentiate: potentiates the human oxytocin receptor response; CHO-OTR cells, Fluo-8 calcium fluorescence, potentiator mode; 0% = oxytocin EC15, 100% = EC100; activation, % at 3 µM; actives 0.061% (n = 320,000);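 active = activation above that plate's cutoff, the mean activation of tested compounds plus 3 SD, cut at about 6.6% in these data, passing the limit was not always enough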;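 note: 100% uses oxytocin at 75 nM as the full agonist control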
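assay system = CHO-OTR cells, human receptor | schedule = compound 6 min at room temperature before oxytocin, 100 s read | detection = Fluo-8 intracellular calcium fluorescence, ex 470-495, em 515-575 nm | evaluation = normalized max/min fluorescence ratio, % activation | control set = EC15 oxytocin alone as 0%, 75 nM oxytocin (EC100) as 100%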
V1aR counter: V1a receptor agonism, counter-screen for OXTR agonists. actives 0.25% (n = 320,000). P37288. AID 2797. activation, % at 3 µM. CHO-V1R cells, Fluo-8 calcium fluorescence, agonist mode; 0% DMSO, 100% 3 nM vasopressin;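 active = activation above the mean activation of all tested compounds plus 3 SD, per screening run, cut at about 20% in these data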;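 note: signal is peak over basal fluorescence ratio across a 100 second FLIPR read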
TRPML3 ag: human mucolipin-3 channel agonism; Q8TDD5; actives 0.29% (n = 220,000); activation, % at 3 µM; HEK293 TRPML3-YFP, Fluo-8 calcium fluorescence; 100% = the carbachol control signal;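 active = activation above its plate's cutoff, the mean activation of the plate's test wells plus 3 SD, cut at about 12% in these data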;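 note: 0% = DMSO only wells and 100% = carbachol wells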
Target sequence (Q8TDD5 whole entry, looked up): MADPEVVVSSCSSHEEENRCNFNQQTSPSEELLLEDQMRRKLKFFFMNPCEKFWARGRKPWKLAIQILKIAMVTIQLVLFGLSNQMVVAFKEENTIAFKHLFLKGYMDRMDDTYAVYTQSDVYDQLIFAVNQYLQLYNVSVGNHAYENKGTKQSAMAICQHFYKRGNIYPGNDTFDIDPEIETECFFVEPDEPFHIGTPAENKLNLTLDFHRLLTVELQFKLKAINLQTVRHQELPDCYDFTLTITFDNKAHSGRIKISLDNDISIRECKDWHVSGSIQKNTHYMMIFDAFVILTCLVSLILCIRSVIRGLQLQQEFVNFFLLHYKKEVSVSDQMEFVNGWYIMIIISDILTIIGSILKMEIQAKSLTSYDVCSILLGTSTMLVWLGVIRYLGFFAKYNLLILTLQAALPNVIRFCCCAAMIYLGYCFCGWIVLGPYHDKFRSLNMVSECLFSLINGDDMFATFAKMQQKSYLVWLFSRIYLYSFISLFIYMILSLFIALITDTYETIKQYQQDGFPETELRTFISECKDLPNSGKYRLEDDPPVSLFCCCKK
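Test system: HEK293 cells stably carrying human TRPML3-YFP; Doses: single dose, 3 µM final nominal compound, 0.3% DMSO final; Schedule: dye loading 1 h 37 °C then 30 min ambient, 125 s read; Technique: Fluo-8 calcium fluorescence; Benchmarks: high control carbachol 87 µM, low control DMSO.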
TRPN1 ag: zebrafish TRPN1 (NompC) channel agonism. activation, % at 3 µM. HEK293 zebrafish TRPN1-YFP, Fluo-8 calcium fluorescence; 100% = response to 87 µM carbachol. AID 1424. actives 0.18% (n = 220,000);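 active = activation above its plate's cutoff, the mean activation of test wells on that plate plus 3 SD, cut at about 19% in these data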;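 note: 0% = DMSO alone and 100% = 87 µM carbachol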
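Material: zebrafish TRPN1-YFP in HEK293 cells. Doses: one dose of 3 µM, 0.3% DMSO. Incubation: dye 1 h 37 °C plus 30 min RT. Measured by: intracellular calcium fluorescence with Fluo-8.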
OXTR ag: activates the human oxytocin receptor | P30559 | CHO-OTR cells, Fluo-8 calcium fluorescence; normalized: DMSO 0%, oxytocin 100% | activation, % at 3 µM | actives 0.32% (n = 320,000);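 active = activation above the mean of all tested compounds plus 3 SD, cutoff set per screening run, cut at about 20% in these data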;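 note: peak over basal fluorescence ratio from a 100 s FLIPR kinetic read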
V1aR agonist cf: human V1a receptor agonism, confirmation. shares compounds with V1aR counter. CHO-V1R cells, Fluo-8 calcium fluorescence, agonist. activation, % at 3 µM. actives 20% (n = 180). AID 434964;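 active = average activation exceeds primary screen hit cutoff, cut at about 21% in these data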;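 note: peak over basal fluorescence ratio during a 100 s FLIPR read; 0% = DMSO only wells and 100% = 3 nM vasopressin wells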
OXTR ag counter: counter-screen for V1a receptor agonists: oxytocin receptor agonists. shares compounds with V1aR counter. CHO-OTR cells, Fluo-8 calcium fluorescence, agonist. activation, % at 3 µM. actives 10% (n = 180). AID 434969;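 active = mean activation over three repeats above the cutoff from the earlier oxytocin receptor agonist screen, cut at about 20% in these data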;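 note: peak over minimum fluorescence ratio within a 100 second FLIPR read; 0% = DMSO only wells and 100% = oxytocin high control wells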
* hit, by the source's call; . = no result given. Most compounds without a hit are left out; they make up all but 0.55% or so of the library.

SMILES	OXTR potentiate	V1aR counter	TRPML3 ag	TRPN1 ag	OXTR ag	V1aR agonist cf	OXTR ag counter
COc1ccc(CC(NC(C)=O)C(=O)NC2CCN(C(=O)c3ccc([N+](=O)[O-])cc3)CC2)cc1OC (configuration not stated)	-19	1	0	2	0	.	.
CCOc1ccc(NC(=O)Cc2ccc(NC3=NC4CS(=O)(=O)CC4S3)cc2)cc1 (configuration not stated)	-8	-1	.	.	-1	.	.
COc1ccc(OC)c2c1C(=O)c1ccccc1C2=O	-16	23*	2	3	17	33*	21*
O=C(c1ccccc1NS(=O)(=O)c1ccc(Cl)cc1)N1CCc2ccccc21	1	21*	0	0	-1	1	0
Cc1cccc(N/C(N)=N/c2nc(C)cc(C)n2)c1	-21	21*	6	6	11	6	0
O=c1c2cc(NC(=S)NCCN3CCCCCC3)ccc2nc2n1CCCCC2	-4	0	1	-1	-1	.	.
O=C(OCCN1C(=O)c2cccc3c(N4CCOCC4)ccc(c23)C1=O)c1ccccc1Cl	-11	26*	2	7	12	30*	42*
O=C(Nc1cccc(Cl)c1)Nc1ccc2nccnc2c1	-15	23*	.	.	14	10	10
COc1ccccc1CNC(=O)COC(=O)c1ccccc1SCC(=O)N1CCCC1	-1	0	.	.	-1	.	.
Cc1ccc(C(C)NC(=S)NCc2ccc(F)cc2)c(C)c1 (configuration not stated)	-16	23*	.	.	3	4	2
CC(Oc1ccc2ccc(=O)oc2c1)C(=O)N1CCOCC1 (configuration not stated)	0	21*	.	.	0	0	0
O=C(NNC(=S)NC(=O)c1ccco1)c1ccc(F)cc1	-12	29*	4	4	19	11	6
O=C(NC(=O)c1ccccc1)Nc1ccc(Cl)cn1	-6	4	.	.	1	.	.
CCn1c(=O)c(C(=O)NNC(=O)c2ccccc2Br)c(O)c2ccccc21	-12	47*	.	.	11	1	1
C=CCn1c(C)c(/C=C/c2cc[n+](C)cc2)c2ccccc21	-15	25*	.	.	7	6	10
CCC(NC(=O)c1cc(COc2ccc(C)nc2)on1)c1ccc(C)cc1 (configuration not stated)	-18	23*	.	.	12	13	13
CC/C(=N/NC(=O)c1ccc2c(c1)OCO2)c1ccccc1O	-6	1	.	.	-1	.	.
CCOC(=O)C(C)(C)N(Cc1cccc(C)c1)S(=O)(=O)c1ccc(Cl)c([N+](=O)[O-])c1	-13	0	0	0	-1	.	.
CCSC1=N/C(=C\C=C2/Oc3ccccc3N2CC)C(=O)S1	-7	23*	5	7	11	21*	13
Cc1ccc(C2(C)NC(=O)N(CC(=O)Nc3ccc4c(c3)OCO4)C2=O)cc1 (configuration not stated)	-17	13	2	3	14	.	.
O=C(CN1CCN(c2ccccc2O)CC1)Nc1cc(S(=O)(=O)N2CCCC2)ccc1Cl	-10	9	.	.	9	.	.
COc1ccc(C(=O)NNC(=S)NC(=O)c2ccco2)cc1	-12	19	7	1	18	.	.
O=C(/C=C/c1ccc(F)cc1)NC(=S)NNC(=O)[C@H]1C[C@@H]1c1ccccc1	-7	26*	.	.	8	19	16
COCCNC(=S)N/N=C/c1ccc(N2CCOCC2)cc1	-12	1	1	0	0	.	.
Cc1nn(C)cc1C(C(=O)NC1CCCCC1)N(C(=O)Cc1cccs1)c1ccc(F)cc1 (configuration not stated)	4	1	0	2	-1	.	.
SMILES	OXTR potentiate	V1aR counter	TRPML3 ag	TRPN1 ag	OXTR ag	V1aR agonist cf	OXTR ag counter
Oc1ccc(Br)cc1C=Nc1ccc2c3c(cccc13)CC2	-8	24*	3	8	12	0	-1
O=C(O)c1cccc(CSc2nc(-c3ccc(Cl)cc3)cc(C(F)(F)F)n2)c1	-13	21*	0	-2	18	6	5
COc1ccc(CC(=O)Nc2ccc(NC(=O)c3ccccc3F)cc2)cc1	-8	32*	0	2	0	13	3
COc1cccc(-c2nc(CS(=O)(=O)CC(=O)NC3CCCCC3C)c(C)o2)c1 (configuration not stated)	-7	1	.	.	1	.	.
Cc1nn(CC(=O)NC2CCS(=O)(=O)C2)c(C)c1[N+](=O)[O-] (configuration not stated)	0	0	.	.	1	.	.
CCOC(=O)C(CC(=O)O)=C(c1ccccc1)c1ccccc1	-14	21*	.	.	0	0	0
COc1ccccc1CN1C[C@@H]2C[C@@H](c3[nH]c4c(C)cccc4c3C)N3CCC[C@@]23C1=O	-15	35*	0	-2	14	5	2
Cc1ccc(OCc2cc(C(=O)NCc3ccc(OC(F)(F)F)cc3)no2)cn1	-8	28*	.	.	19	14	21*
COc1ccc(/C=C\C(=O)O[C@@H]2C(O)C(O[C@@H]3OC(C)[C@H](O[C@@H]4OCC(O[C@H]5O[C@H](CO)[C@@H](O)C(O)C5O)C(O)C4O)C(O)C3O)[C@H](OC(=O)[C@]34CCC(C)(C)C[C@@H]3C3=CCC5[C@@]6(C)CC(O)C(O[C@@H]7OC(CO)C(O)[C@H](O)[C@H]7O)[C@@](C)(C(=O)O)C6CC[C@@]5(C)[C@]3(CO)CC4)O[C@H]2C)cc1 (some centres not stated)	-7	73*	.	.	6	79*	44*
Fc1ccc(NC(=S)NC2CCN(Cc3ccccc3)CC2)cc1	-18	4	3	5	6	.	.
O=C(Cc1cccs1)N(Cc1ccco1)C1(C(=O)NC2CCCCC2)CCCCC1	-17	4	0	0	13	.	.
CCOc1ccc(NS(=O)(=O)c2ccc(NC(=S)NC(=O)C(C)C)cc2)cc1	-17	8	4	3	9	.	.
CNCCNC[C@H](Cc1cccc2ccccc12)NCCc1ccccc1	-1	2	.	.	2	.	.
CCSc1nc(O)cc(=O)n1CC	-1	25*	1	0	5	0	0
CCCNS(=O)(=O)c1ccc(Oc2ncc(C(F)(F)F)cc2Cl)cc1	-23	23*	2	2	17	14	16
Cc1c(-c2ccccc2)[n+](=O)c(-c2ccc(Cl)cc2)c(C)n1[O-]	-7	0	1	2	-2	.	.
CCOC(=O)c1cc(C#N)c(N2CCN(C(=O)c3cccc(C(F)(F)F)c3)CC2)nc1C(F)(F)F	-10	2	5	4	-2	.	.
COc1cccc(C(=O)N(Cc2nc(-c3cccc(C)c3)no2)C(C)C)c1OC	-21	1	-1	-1	1	.	.
c1cc2c3c(cccc3c1)NC1(CCC3(CC1)Nc1cccc4cccc(c14)N3)N2	-17	32*	9	18	11	4	17

Screens (PubChem)
